ChEMBL document CHEMBL2169867, “Novel β-amino acid derivatives as inhibitors of cathepsin A” (J Med Chem, 2012)
Active and inactive are the calls of the source. No cut-off for these calls is given here.

What was measured:
[1] = molecular target: T1, Lysosomal protective protein (Homo sapiens, UniProt P10619); experiment: Inhibition of human recombinant Myc-His10-tagged cathepsin A expressed in baculovirus infected Sf9 cells using BodipyFL labeled bradykinin as substrate incubated for 15 mins prior to substrate addition measured after 15 mins by fluorimetric analysis
T1 sequence (P10619 whole entry): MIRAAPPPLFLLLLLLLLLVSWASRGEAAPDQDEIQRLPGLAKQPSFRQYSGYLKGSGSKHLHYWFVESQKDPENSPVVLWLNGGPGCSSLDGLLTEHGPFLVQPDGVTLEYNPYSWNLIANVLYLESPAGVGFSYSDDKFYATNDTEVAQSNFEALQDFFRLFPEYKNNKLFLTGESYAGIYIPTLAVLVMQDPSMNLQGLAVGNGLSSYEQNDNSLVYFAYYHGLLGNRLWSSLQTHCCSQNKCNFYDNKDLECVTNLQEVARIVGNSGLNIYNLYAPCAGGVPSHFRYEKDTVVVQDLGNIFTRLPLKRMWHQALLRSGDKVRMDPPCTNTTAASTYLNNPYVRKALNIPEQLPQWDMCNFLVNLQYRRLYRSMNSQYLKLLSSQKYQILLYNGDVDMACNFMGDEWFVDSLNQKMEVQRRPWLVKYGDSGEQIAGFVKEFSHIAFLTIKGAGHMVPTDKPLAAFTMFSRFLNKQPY

[2] = Cmax in Sprague-Dawley rat heart at 10 mg/kg, po; assay type: ADME, organism-based; set-up: dose 10 mg/kg, route oral
In short: (§1)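 Male Sprague-Dawley rats; single oral 10 mg/kg in glycofurol 75 (19%)/Cremophor RH40 (6%)/water (75%). Plasma and heart sampled at eight time points over 24 h, three animals per time point, nonserial design. Heart homogenized with water (2 g per 1 g tissue). Concentrations measured by LC-MS/MS with a structurally related internal standard; AUC(0-inf) taken from plasma concentration-time curves.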

[3] = molecular target: Neprilysin (Homo sapiens, UniProt P08473); experiment: Inhibition of human recombinant NEP using Mca-RPPGFSAFK(Dnp)-OH as substrate incubated for 15 mins prior to substrate addition measured after 20 to 30 mins by fluorimetric analysis
Neprilysin, sequence (P08473 whole entry): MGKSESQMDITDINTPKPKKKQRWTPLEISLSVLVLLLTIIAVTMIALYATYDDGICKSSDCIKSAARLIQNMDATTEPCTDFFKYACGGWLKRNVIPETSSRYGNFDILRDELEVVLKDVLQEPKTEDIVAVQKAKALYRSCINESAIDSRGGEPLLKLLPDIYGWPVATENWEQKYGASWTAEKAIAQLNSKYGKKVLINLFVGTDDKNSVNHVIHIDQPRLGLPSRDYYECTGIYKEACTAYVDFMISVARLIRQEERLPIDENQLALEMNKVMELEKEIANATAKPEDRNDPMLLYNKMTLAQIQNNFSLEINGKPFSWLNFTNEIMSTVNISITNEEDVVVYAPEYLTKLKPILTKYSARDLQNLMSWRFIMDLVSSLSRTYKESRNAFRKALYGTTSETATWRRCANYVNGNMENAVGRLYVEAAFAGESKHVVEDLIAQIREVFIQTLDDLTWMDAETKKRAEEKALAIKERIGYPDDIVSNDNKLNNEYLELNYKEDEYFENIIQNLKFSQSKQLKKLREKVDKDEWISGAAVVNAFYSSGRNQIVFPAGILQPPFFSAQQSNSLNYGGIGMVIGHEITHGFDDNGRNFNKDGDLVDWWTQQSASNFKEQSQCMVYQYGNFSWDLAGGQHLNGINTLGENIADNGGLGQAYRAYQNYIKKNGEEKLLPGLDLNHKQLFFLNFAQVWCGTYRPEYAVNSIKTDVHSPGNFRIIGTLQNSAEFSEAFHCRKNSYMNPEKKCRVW
In short: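 Recombinant human NEP and inhibitor preincubated 15 min at room temperature in reaction buffer, then substrate added. Fluorescence read after 20-30 min at room temperature. % inhibition and IC50 calculated against internal high and low controls.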

[4] = AUC (0 to infinity) in Sprague-Dawley rat plasma at 10 mg/kg, po; assay type: ADME, organism-based; set-up: time infinity, dose 10 mg/kg, route oral; in short: as §1
[5] = Cmax in Sprague-Dawley rat plasma at 10 mg/kg, po; assay type: ADME, organism-based; set-up: dose 10 mg/kg, route oral; in short: as §1
[6] = tested on: Rattus norvegicus; experiment: Antihypertensive activity in Wistar rat assessed as increase in bradykinin level in urine at 30 mg/kg, po relative to vehicle-treated control; assay type: functional
In short: (§2)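 Male Wistar rats dosed po at 30 mg kg⁻¹ day⁻¹. Urine collected over 6 h before and after treatment. Bradykinin measured by commercial RIA; creatinine excretion also determined. Mean ± SEM, n = 9-10; paired t test.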

[7] = tested on: Rattus norvegicus; experiment: Effect on glomerular filtration rate in Wistar rat assessed as change in creatinine excretion at 30 mg/kg, po relative to vehicle-treated control; assay type: functional, organism-based; set-up: dose 30 mg/kg; in short: as §2
[8] = molecular target: Cytochrome P450 3A4 (Homo sapiens, UniProt P08684); experiment: (§3) Induction of CYP3A4 relative to control; assay type: ADME
Cytochrome P450 3A4, sequence (P08684 whole entry): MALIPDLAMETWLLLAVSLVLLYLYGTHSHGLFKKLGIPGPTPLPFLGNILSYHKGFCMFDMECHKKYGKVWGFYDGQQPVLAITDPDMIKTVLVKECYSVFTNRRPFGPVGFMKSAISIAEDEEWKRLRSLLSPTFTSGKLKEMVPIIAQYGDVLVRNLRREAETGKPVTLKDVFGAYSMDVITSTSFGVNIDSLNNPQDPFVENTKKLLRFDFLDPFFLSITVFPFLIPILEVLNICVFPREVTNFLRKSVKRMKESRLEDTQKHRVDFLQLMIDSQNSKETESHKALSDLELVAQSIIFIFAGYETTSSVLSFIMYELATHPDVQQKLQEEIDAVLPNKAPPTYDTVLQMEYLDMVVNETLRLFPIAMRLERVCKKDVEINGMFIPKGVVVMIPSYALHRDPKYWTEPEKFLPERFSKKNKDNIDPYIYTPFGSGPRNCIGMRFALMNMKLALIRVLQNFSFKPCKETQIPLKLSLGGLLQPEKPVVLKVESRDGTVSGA

[9] = AUC (0 to infinity) in Sprague-Dawley rat heart at 10 mg/kg, po; assay type: ADME, organism-based; set-up: time infinity, dose 10 mg/kg, route oral; in short: as §1
[10] = tested on: Rattus norvegicus; experiment: Antihypertensive activity in Wistar rat assessed as bradykinin-dependent diuresis at 1 mg/kg, iv administered as bolus measured as urine flow rate (reference value: 11.6 uL/min); assay type: functional
[11] = Permeability across human Caco2 cells; assay type: ADME, cell-based; settings: Caco-2, read-out: permeability
[12] = molecular target: Cathepsin A (Homo sapiens); experiment: Inhibition of cathepsin A
[13] = molecular target: CYP3A4 (Homo sapiens, UniProt P08684); experiment: as §3; assay type: ADME; settings: human
CYP3A4, sequence (P08684 whole entry): as above

[14] = tested on: Mus musculus; experiment: Cardioprotective activity against angiotensin 2-induced cardiac hypertrophy in B6.129P2-ApoE/J mouse assessed as left ventricular relaxation time at 100 mg/kg/day, po administered BID after 4 weeks (reference value: 8.73 0.41 ms); assay type: functional, Heart left ventricle
[15] = tested on: Mus musculus; experiment: Cardioprotective activity against angiotensin 2-induced cardiac hypertrophy in B6.129P2-ApoE/J mouse assessed as left ventricular end diastolic pressure at 100 mg/kg/day, po administered BID after 4 weeks (reference value: 15.49 1.95 mmHg); assay type: functional, Heart left ventricle
[16] = tested on: Mus musculus; experiment: Cardioprotective activity against angiotensin 2-induced cardiac hypertrophy in B6.129P2-ApoE/J mouse assessed as mean arterial pressure at 100 mg/kg/day, po administered BID after 4 weeks (reference value: 99.03 6.82 mmHg); assay type: functional, Heart
[17] = tested on: Mus musculus; experiment: Toxicity in B6.129P2-ApoE/J mouse assessed as body weight at 100 mg/kg/day, po administered BID after 4 weeks (reference value: 30.48 0.52 g); assay type: organism-based; set-up: route oral; settings: in vivo, 672 h
[18] = tested on: Mus musculus; experiment: Cardioprotective activity against angiotensin 2-induced cardiac hypertrophy in B6.129P2-ApoE/J mouse assessed as left ventricular wet weight at 100 mg/kg/day, po administered BID after 4 weeks (reference value: 182.03 […]); assay type: functional, Heart left ventricle
[19] = tested on: Mus musculus; experiment: Ratio of left ventricular wet weight to body weight in B6.129P2-ApoE/J mouse at 100 mg/kg/day, po administered BID after 4 weeks (reference value: 5.99 0.28 mg/g); assay type: functional
[20] = tested on: Mus musculus; experiment: Cardioprotective activity against angiotensin 2-induced cardiac hypertrophy in B6.129P2-ApoE/J mouse assessed as left ventricular end systolic pressure at 100 mg/kg/day, po administered BID after 4 weeks (reference value: 139.36 9.79 mmHg); assay type: functional, Heart left ventricle
[21] = tested on: Mus musculus; experiment: Cardioprotective activity against angiotensin 2-induced cardiac hypertrophy in B6.129P2-ApoE/J mouse assessed as ejection fraction at 100 mg/kg/day, po administered BID after 4 weeks (reference value: 51.14 2.49 %); assay type: functional, Heart
[22] = tested on: Mus musculus; experiment: Cardioprotective activity against angiotensin 2-induced cardiac hypertrophy in B6.129P2-ApoE/J mouse assessed as heart rate at 100 mg/kg/day, po administered BID after 4 weeks (reference value: 403.23 7.98 bpm); assay type: functional

Cc1cccc([C@H](CC(=O)O)NC(=O)c2cc(=O)n(-c3ccccc3F)[nH]2)c1
IC50 [1]: 252 nM

Cc1ccccc1[C@H](CC(=O)O)NC(=O)c1cc(OC[C@H](O)C(C)(C)C)n(-c2ccccc2F)n1
Cmax [2]: 426 ng/mL | IC50 [3]: > 1000 nM | inhibition [3]: inactive | AUC(0-inf) [4]: 5300 ng·h/mL | Cmax [5]: 1360 ng/mL | fold change (FC) [6]: 2 | Activity [7]: inactive | Activity [8]: Not Active | AUC(0-inf) [9]: 1600 ng·h/mL | Activity [10]: 27.7 µL/min | Papp [11]: > 2 ×10⁻⁶ cm/s

CCOc1cc(C(=O)N[C@@H](CC(=O)O)c2ccccc2C)nn1-c1ccccc1F
IC50 [12]: 15 nM | IC50 [1]: 15 nM | Emax [13]: 51%

Cc1ccccc1[C@H](CC(=O)O)NC(=O)c1nn(-c2ccccc2)cc1O
IC50 [1]: 110 nM

Cc1ccccc1[C@H](CC(=O)O)NC(=O)c1cc(OC[C@@H](O)C(C)(C)C)n(-c2ccccc2F)n1
IC50 [1]: 10 nM

O=C(O)CC(NC(=O)c1cc(=O)n(-c2ccc(Cl)cc2)[nH]1)c1cc(Cl)ccc1Cl (racemic)
IC50 [3]: 300 nM | IC50 [1]: > 30000 nM

CC(=O)S[C@@H]1CC2=CC(=O)CC[C@]2(C)[C@H]2CC[C@@]3(C)[C@@H](CC[C@@]34CCC(=O)O4)[C@H]12 [SPIRONOLACTONE]
Time [14]: 7.52 ms | Activity [15]: 14.93 mmHg | Activity [16]: 103.99 mmHg | Activity [17]: 28.84 g | Activity [18]: 145.96 mg | Ratio [19]: 5.07 mg/g | Activity [20]: 137.39 mmHg | Activity [21]: 58.59% | Activity [22]: 410.78 bpm

Cc1ccccc1[C@@H](CC(=O)O)NC(=O)c1cc(=O)n(-c2ccccc2)[nH]1
IC50 [1]: 7800 nM

O=C(O)CC(NC(=O)c1cc(=O)n(-c2ccc(F)cc2F)[nH]1)c1cccc(Cl)c1Cl (racemic)
IC50 [1]: 120 nM

CC(C)(C)[C@H](O)COc1cc(C(=O)N[C@@H](CC(=O)O)c2ccc(Cl)cc2Cl)nn1-c1ccccc1F
IC50 [1]: 70 nM

O=C(O)CC(NC(=O)c1cc(=O)n(-c2ccccc2F)[nH]1)c1ccc(-c2ccc(F)cc2)cc1 (racemic)
IC50 [1]: 25 nM

Cc1ccccc1[C@H](CC(=O)O)NC(=O)c1cc(=O)n(-c2ccccc2)[nH]1
IC50 [1]: 70 nM

CC(C)(C)C(=O)COc1cc(C(=O)N[C@@H](CC(=O)O)c2ccc(Cl)cc2Cl)nn1-c1ccccc1F
IC50 [1]: 60 nM | Papp [11]: > 2 ×10⁻⁶ cm/s

Cc1ccccc1[C@H](CC(=O)O)NC(=O)c1cc(OCC2CC2)n(-c2ccccc2F)n1
IC50 [3]: 27000 nM | IC50 [12]: 15 nM | IC50 [1]: 15 nM | Emax [13]: 72%

CC(C)(C)[C@@H](O)COc1cc(C(=O)N[C@@H](CC(=O)O)c2ccc(Cl)cc2Cl)nn1-c1ccccc1F
Cmax [2]: 872 ng/mL | IC50 [3]: > 1000 nM | inhibition [3]: inactive | AUC(0-inf) [4]: 9300 ng·h/mL | Cmax [5]: 2670 ng/mL | fold change (FC) [6]: 2 | Activity [7]: inactive | IC50 [1]: 50 nM | Activity [8]: Not Active | AUC(0-inf) [9]: 2600 ng·h/mL | Activity [10]: 36.5 µL/min | Papp [11]: > 2 ×10⁻⁶ cm/s

Cc1ccccc1[C@H](CC(=O)O)NC(=O)c1cc(=O)n(-c2ccc(F)cc2)[nH]1
IC50 [1]: 87 nM

O=C(O)CC(NC(=O)c1cc(=O)n(-c2ccccc2F)[nH]1)c1ccccc1 (racemic)
IC50 [1]: 226 nM

COc1c(F)c(C(=O)N[C@@H](CC(=O)O)c2ccccc2C)nn1-c1ccccc1F
IC50 [1]: 30 nM

O=C(O)CC(NC(=O)c1cc(=O)n(-c2ccccc2)[nH]1)c1cccc(Cl)c1Cl (racemic)
IC50 [3]: < 60 nM | IC50 [1]: 100 nM

Cc1ccc(C)c(-n2[nH]c(C(=O)NC(CC(=O)O)c3ccc(-c4ccccc4)cc3)cc2=O)c1 (racemic)
IC50 [1]: 803 nM

Cc1ccccc1[C@H](CC(=O)O)NC(=O)c1cc(=O)n(-c2ccccc2Cl)[nH]1
IC50 [1]: 57 nM

COc1c(Cl)c(C(=O)N[C@@H](CC(=O)O)c2ccccc2C)nn1-c1ccccc1F
IC50 [1]: 110 nM

Cc1ccccc1[C@H](CC(=O)O)NC(=O)c1cc(=O)n(-c2cccc(F)c2)[nH]1
IC50 [1]: 59 nM

Cc1ccccc1[C@H](CC(=O)O)NC(=O)c1cc(=O)n(-c2cccc(Cl)c2)[nH]1
IC50 [1]: 102 nM

COc1cn(-c2ccccc2)nc1C(=O)N[C@@H](CC(=O)O)c1ccccc1C
IC50 [1]: 100 nM

Cc1ccc(F)cc1C(CC(=O)O)NC(=O)c1cc(=O)n(-c2ccccc2F)[nH]1 (racemic)
IC50 [1]: 76 nM

Cc1ccccc1[C@H](CC(=O)O)NC(=O)c1cc(OCC(=O)C(C)(C)C)n(-c2ccccc2F)n1
IC50 [1]: 3 nM | Papp [11]: > 2 ×10⁻⁶ cm/s

Cc1ccc(C)c(-n2[nH]c(C(=O)NC(CC(=O)O)c3ccc(F)cc3)cc2=O)c1 (racemic)
IC50 [1]: 5380 nM

O=C(O)C[C@H](NC(=O)c1cc(=O)n(-c2ccccc2F)[nH]1)c1ccccc1C(F)(F)F
IC50 [1]: 375 nM

Cc1ccc([C@H](CC(=O)O)NC(=O)c2cc(=O)n(-c3ccccc3F)[nH]2)cc1
IC50 [1]: 274 nM

COc1ccccc1[C@H](CC(=O)O)NC(=O)c1cc(=O)n(-c2ccccc2F)[nH]1
IC50 [1]: 357 nM

O=C(O)CC(NC(=O)c1cc(=O)n(-c2ccccc2)[nH]1)c1ccc(Oc2ccccc2)cc1 (racemic)
IC50 [1]: 200 nM
